Experimental data from ChEMBL document CHEMBL1255300, “Pharmacodynamics of the antibacterial effect and emergence of resistance to tomopenem, formerly RO4908463/CS-023, in an in vitro pharmacokinetic model of Staphylococcus aureus infection” (Antimicrob Agents Chemother, 2008).
≈ marks a conversion by molar mass, not a printed value. Calls of active or inactive are those of the source. The calls are words filed in the database; no cut-off is given here.

What was measured:
[1] = system: Staphylococcus aureus; assay: AUBKC (0 to 24 hrs) in methicillin-resistant Staphylococcus aureus 33921 infected in in vitro pharmacokinetic model at 1500 mg, iv every 8 hrs using 10^6 CFU/ml inoculum; type: functional
Outline: (§1)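 Single-compartment dilutional in vitro PK model at 37°C in 10% Mueller-Hinton broth, stirred, flow 132 ml/h. […] Inoculum 10^6 CFU/ml added 45 min before dosing, or 10^8 CFU/ml run overnight. Viable counts with β-lactamase neutralisation. AUBKC by log-linear trapezoidal rule, at least triplicate.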

[2] = system: Staphylococcus aureus; assay: AUBKC (0 to 48 hrs) in methicillin-resistant Staphylococcus aureus 33922 infected in in vitro pharmacokinetic model at 1500 mg, iv every 8 hrs using 10^6 CFU/ml inoculum; type: functional; outline: as §1
[3] = system: Staphylococcus aureus; assay: AUBKC (0 to 48 hrs) in methicillin-resistant Staphylococcus aureus 33827 infected in in vitro pharmacokinetic model at 1500 mg, iv every 8 hrs using 10^6 CFU/ml inoculum; type: functional; outline: as §1
[4] = system: Staphylococcus aureus; assay: AUBKC (0 to 48 hrs) in methicillin-resistant Staphylococcus aureus 33829 infected in in vitro pharmacokinetic model at 1500 mg, iv every 8 hrs using 10^6 CFU/ml inoculum; type: functional; outline: as §1
[5] = system: Staphylococcus aureus; assay: Antibacterial activity against methicillin-resistant Staphylococcus aureus 33827 infected in in vitro pharmacokinetic model assessed as reduction in viable count at 750 mg, iv every 8 hrs measured after 24 hrs using 10^8 CFU/ml inoculum; type: functional
Outline: (§2)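 Single-compartment dilutional in vitro PK model, 10% Mueller-Hinton broth, 37°C, stirred, dilution 132 ml/h. […] Inoculum 10^6 CFU/ml (added 45 min pre-dose) or 10^8 CFU/ml (run overnight). Viable counts by spiral plating, beta-lactamase neutralization, detection limit 10^2 CFU/ml. At least triplicate.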

[6] = system: Staphylococcus aureus; assay: Antibacterial activity against methicillin-resistant Staphylococcus aureus 33827 infected in in vitro pharmacokinetic model assessed as reduction in viable count at 750 mg, iv every 8 hrs measured after 48 hrs using 10^8 CFU/ml inoculum; type: functional; outline: as §2
[7] = system: Staphylococcus aureus; assay: Antibacterial activity against methicillin-resistant Staphylococcus aureus 33922 infected in in vitro pharmacokinetic model assessed as reduction in viable count at 1500 mg, iv every 8 hrs measured after 12 hrs using 10^8 CFU/ml inoculum; type: functional
[8] = system: Staphylococcus aureus; assay: Antibacterial activity against methicillin-resistant Staphylococcus aureus 33827 infected in in vitro pharmacokinetic model assessed as reduction in viable count at 1500 mg, iv every 8 hrs measured after 24 hrs using 10^8 CFU/ml inoculum; type: functional; outline: as §2
[9] = system: Staphylococcus aureus; assay: Antibacterial activity against methicillin-resistant Staphylococcus aureus 33827 by broth dilution method; type: functional
Outline: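 Standard CLSI broth dilution MIC.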

[10] = system: Staphylococcus aureus; assay: Antibacterial activity against methicillin-resistant Staphylococcus aureus 33922 by 10% MH broth method; type: functional
[11] = system: Staphylococcus aureus; assay: Antibacterial activity against methicillin-resistant Staphylococcus aureus 33827 infected in in vitro pharmacokinetic model assessed as reduction in viable count at 1500 mg, iv every 8 hrs measured after 36 hrs using 10^8 CFU/ml inoculum; type: functional; outline: as §2
[12] = system: Staphylococcus aureus; assay: T>MIC in methicillin-resistant Staphylococcus aureus 33820 infected in vitro pharmacokinetic model at 750 mg, iv every 8 hrs; type: functional
[13] = system: Staphylococcus aureus; assay: Antibacterial activity against methicillin-resistant Staphylococcus aureus 33820 infected in in vitro pharmacokinetic model assessed as reduction in viable count at 750 mg, iv every 8 hrs measured after 12 hrs using 10^6 CFU/ml inoculum; type: functional
Outline: (§3)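 Single-compartment dilutional in vitro PK model, 37°C, stirred, in 10% Mueller-Hinton broth. […] Inoculum 10^6 CFU/ml from a 24-h plate culture was added 45 min before dosing. Viable counts by spiral plating on nutrient agar with β-lactamase neutralization. Log change was taken from time 0; detection limit 10^2 CFU/ml; at least triplicate.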

[14] = system: Staphylococcus aureus; assay: Antibacterial activity against methicillin-resistant Staphylococcus aureus 33820 infected in in vitro pharmacokinetic model assessed as reduction in viable count at 750 mg, iv every 8 hrs measured after 36 hrs using 10^6 CFU/ml inoculum; type: functional; outline: as §3
[15] = system: Staphylococcus aureus; assay: Antibacterial activity against methicillin-resistant Staphylococcus aureus 33922 infected in in vitro pharmacokinetic model assessed as reduction in viable count at 750 mg, iv every 8 hrs measured after 48 hrs using 10^6 CFU/ml inoculum; type: functional
[16] = system: Staphylococcus aureus; assay: Antibacterial activity against methicillin-resistant Staphylococcus aureus 33829 assessed as viable count at 4 times of MIC after 48 hrs using 10^6 CFU/ml inoculum; type: functional, organism-based
[17] = system: Staphylococcus aureus; assay: T>MIC for 1-log drop in count in methicillin-resistant Staphylococcus aureus 33829 in in vitro pharmacokinetic model after 24 hrs using 10^6 CFU/ml inoculum; type: functional
[18] = system: Staphylococcus aureus; assay: T>MIC for 2-log drop in count in methicillin-sensitive Staphylococcus aureus 5956 in in vitro pharmacokinetic model after 24 hrs using 10^6 CFU/ml inoculum; type: functional
[19] = system: Staphylococcus aureus; assay: T>MIC for 4-log drop in count in methicillin-resistant Staphylococcus aureus 33827 in in vitro pharmacokinetic model after 24 hrs using 10^6 CFU/ml inoculum; type: functional
[20] = system: Staphylococcus aureus; assay: T>MIC for 1-log drop in count in methicillin-resistant Staphylococcus aureus 33815 in in vitro pharmacokinetic model after 24 hrs using 10^8 CFU/ml inoculum; type: functional
[21] = system: Staphylococcus aureus; assay: T>MIC for 3-log drop in count in methicillin-resistant Staphylococcus aureus 33827 in in vitro pharmacokinetic model after 24 hrs using 10^8 CFU/ml inoculum; type: functional
[22] = system: Staphylococcus aureus; assay: Antibacterial activity against methicillin-resistant Staphylococcus aureus 33815 infected in in vitro pharmacokinetic model assessed as reduction in viable count at 1500 mg, iv every 8 hrs measured after 12 hrs using 10^6 CFU/ml inoculum; type: functional
Outline: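 Log change in viable count from time zero to 12 h, β-lactamase-neutralised spiral plating, detection limit 10^2 CFU/ml, at least triplicate.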

[23] = system: Staphylococcus aureus; assay: Antibacterial activity against methicillin-resistant Staphylococcus aureus 33820 infected in in vitro pharmacokinetic model assessed as reduction in viable count at 1500 mg, iv every 8 hrs measured after 36 hrs using 10^6 CFU/ml inoculum; type: functional; outline: as §3
[24] = system: Staphylococcus aureus; assay: Antibacterial activity against methicillin-resistant Staphylococcus aureus 33922 infected in in vitro pharmacokinetic model assessed as reduction in viable count at 1500 mg, iv every 8 hrs measured after 48 hrs using 10^6 CFU/ml inoculum; type: functional
[25] = system: Staphylococcus aureus; assay: Antibacterial activity against methicillin-resistant Staphylococcus aureus 33829 infected in in vitro pharmacokinetic model assessed as reduction in viable count at 1500 mg, iv every 8 hrs measured after 48 hrs using 10^6 CFU/ml inoculum; type: functional; outline: as §2
[26] = system: Staphylococcus aureus; assay: Antibacterial activity against methicillin-resistant Staphylococcus aureus 33827 infected in in vitro pharmacokinetic model assessed as time required to 99.9% killing at 750 mg, iv every 8 hrs using 10^6 CFU/ml inoculum; type: functional; outline: as §2
[27] = system: Staphylococcus aureus; assay: Antibacterial activity against methicillin-resistant Staphylococcus aureus 33829 infected in in vitro pharmacokinetic model assessed as time required to 99.9% killing at 750 mg, iv every 8 hrs using 10^6 CFU/ml inoculum; type: functional; outline: as §2
[28] = system: Staphylococcus aureus; assay: Antibacterial activity against methicillin-resistant Staphylococcus aureus 33921 infected in in vitro pharmacokinetic model assessed as time required to 99.9% killing at 1500 mg, iv every 8 hrs using 10^6 CFU/ml inoculum; type: functional

SMILES: C[C@@H](O)[C@H]1C(=O)N2C(C(=O)O)=C(S[C@H]3C[C@@H](C(=O)N4CC[C@H](NC(=O)CNC(=N)N)C4)N(C)C3)[C@H](C)[C@H]12 [TOMOPENEM]
- AUBC [1]: 32.9 log10CFU/ml.hr
- AUBC [2]: 16.9 log10CFU/ml.hr
- AUBC [3]: 35.5 log10CFU/ml.hr
- AUBC [4]: 37.4 log10CFU/ml.hr
- log10CFU/ml [5]: 5.2
- log10CFU/ml [6]: 5.9
- log10CFU/ml [7]: 1.5
- log10CFU/ml [8]: 5.8
- MIC [9]: 2 µg/mL (≈ 3.72 µM)
- MIC [10]: 0.25 µg/mL (≈ 0.465 µM)
- log10CFU/ml [11]: 6
- fT>MIC [12]: 73%
- log10CFU/ml [13]: 3.9
- log10CFU/ml [14]: 4.2
- log10CFU/ml [15]: 3.9
- Activity [16]: Active
- fT>MIC [17]: 16.8%
- fT>MIC [18]: 8.7%
- fT>MIC [19]: 61%
- fT>MIC [20]: 1%
- fT>MIC [21]: 59.3%
- log10CFU/ml [22]: 4.2
- log10CFU/ml [23]: 3.8
- log10CFU/ml [24]: 4.2
- log10CFU/ml [25]: 3.8
- Time [26]: 7 h
- Time [27]: 12 h
- Time [28]: 12 h
